TRPML3 agonist = activates the human TRPML3 channel; Q8TDD5; HEK293 TRPML3-YFP, Fluo-8 calcium fluorescence; 100% = the carbachol control signal; activation, % at 3 µM; 220,000 compounds, 0.29% hits; AID 1448;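 active = activation above its plate's cutoff, the mean activation of the plate's test wells plus 3 SD, cut at about 12% in these data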
Target sequence (Q8TDD5 whole entry, looked up): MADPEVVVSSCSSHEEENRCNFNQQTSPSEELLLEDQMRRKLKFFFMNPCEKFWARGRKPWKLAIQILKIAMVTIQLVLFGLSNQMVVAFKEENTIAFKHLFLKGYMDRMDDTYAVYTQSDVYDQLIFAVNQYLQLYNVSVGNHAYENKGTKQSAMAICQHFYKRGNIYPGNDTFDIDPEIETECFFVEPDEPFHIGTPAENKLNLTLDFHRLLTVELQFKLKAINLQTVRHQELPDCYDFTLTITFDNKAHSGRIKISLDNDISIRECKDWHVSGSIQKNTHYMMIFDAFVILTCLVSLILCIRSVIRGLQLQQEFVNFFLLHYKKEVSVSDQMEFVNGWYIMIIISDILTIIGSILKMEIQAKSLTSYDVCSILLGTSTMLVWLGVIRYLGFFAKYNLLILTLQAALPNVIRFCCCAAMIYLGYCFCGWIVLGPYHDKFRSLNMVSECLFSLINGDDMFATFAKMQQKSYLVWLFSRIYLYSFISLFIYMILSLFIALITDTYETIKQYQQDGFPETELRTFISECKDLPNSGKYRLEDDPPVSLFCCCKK
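Test system – HEK293 line with stable expression of human TRPML3-YFP channel · Control set – carbachol 87 µM final as high control (100%), DMSO as low control (0%) · Signal – Fluo-8 calcium dye fluorescence, ex 470-495, em 515-575 nm · Incubation – 1-h 37 °C dye load, 5-s basal, 120-s post-compound reads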
IMP-1 inhibitor = blocks Pseudomonas aeruginosa IMP-1 metallo-beta-lactamase | purified IMP-1, nitrocefin hydrolysis, epi-absorbance fluorescence | inhibition, % at 5.6 µM | 290,000 compounds, 0.45% hits;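 active = inhibition above the mean plus 3 SD of all compounds in the same screening run, cut at about 4.5% in these data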
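System: purified IMP-1; amount: IMP-1 0.2 nM before substrate addition; compound: single dose, 5.6 µM; times: 25 °C, 15 min preincubation, 25 min reaction; signal: Epi-absorbance via hydrolysed-nitrocefin quenching of white-plate fluorescence, 480/530 nm, EDTA stop; benchmarks: DMSO with and without IMP-1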
CRFBP-R2 agonist = agonists of human CRF-binding protein/CRF-R2 receptor complex; activation, % at 13.2 µM; HEK293 CRF-R2/CRF-BP, calcium dye fluorescence (FLIPR); percent of saturating CRF peptide response; 350,000 compounds, 0.46% hits;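 active = activation of at least 50%, plus an integration ratio under a set limit after plate pattern correction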
CRFBP-R2 block = blocks CRF-induced signaling of the CRF-BP/CRF-R2 complex; inhibition, % at 11.8 µM; 350,000 compounds, 0.59% hits; HEK293 CRF-R2/CRF-BP, CRF-induced calcium fluorescence;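 active = inhibition of the ligand-induced calcium signal above about 50% at the single tested concentration, limit read from the data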
zfTRPN1 agonist = activates the zebrafish TRPN1 channel. HEK293 zebrafish TRPN1-YFP, Fluo-8 calcium fluorescence; 100% = response to 87 µM carbachol. activation, % at 3 µM. 220,000 compounds, 0.18% hits;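 active = activation above its plate's cutoff, the mean activation of test wells on that plate plus 3 SD, cut at about 19% in these data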
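Assay system: Zebrafish TRPN1-YFP in HEK293 cells | Incubation: Dye loading 1 h at 37 °C, then 30 min room temperature | Measured by: Kinetic Fluo-8 fluorescence, ex 470-495, em 515-575 nm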
VIM-2 inhibitor = blocks Pseudomonas aeruginosa VIM-2 metallo-beta-lactamase. AID 1527. purified VIM-2, nitrocefin hydrolysis, epi-absorbance fluorescence. 290,000 compounds, 0.89% hits. inhibition, % at 5.6 µM;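 active = inhibition above the mean of all tested compounds plus 3 SD, cutoff set per screening run, cut at about 7.5% in these data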;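 note: red hydrolysis product quenches plate fluorescence so inhibitors raise well fluorescence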
Numbers stand for hits; – = inactive; · = no result shown. Hits are enriched below; roughly 2.1% of the tested compounds scored in any of these assays.

SMILES	TRPML3 agonist	IMP-1 inhibitor	CRFBP-R2 agonist	CRFBP-R2 block	zfTRPN1 agonist	VIM-2 inhibitor
O=C(NC1CCCC1)C1CC(O)CN1C(=O)Nc1ccccc1 (stereo not drawn)	·	–	–	–	·	–
N/N=C/C(=N\Nc1ccc(Cl)cc1)C(=O)c1ccncc1	–	–	–	–	–	8.8
C[C@@H]1CC=C[C@@H]2[C@H]1C(=O)N(Cc1ccccc1)[C@H]2c1cccc(Br)c1	·	·	–	72	·	·
O=C(C[C@H]1C/C=C\C[C@@H](Cc2ccc(F)cc2)C(=O)O[C@H](c2ccccc2)CNC1=O)NCCO	·	·	–	84	·	·
c1cc(Nc2cccc3nccnc23)c2nccnc2c1	–	–	–	–	–	8.6
Cc1ccccc1NC(=O)c1ccc(NC(=O)C2CC(=O)OC23CCCCC3)cc1 (stereo not drawn)	–	–	–	–	–	–
O=C(c1ccc(=O)[nH]c1)N1CCCc2ccccc21	·	–	–	–	·	–
Cc1ccc(-c2cc(C(F)(F)F)n3nc(C(=O)N4CCN5CCCC5C4)cc3n2)cc1 (stereo not drawn)	·	–	–	–	·	10
O=C(NCCN1CCOCC1)c1cc(-c2ccc(F)cc2)on1	–	–	–	–	–	–
Cc1nc(N)sc1-c1csc(Nc2ncccn2)n1	–	27	–	–	–	–
COc1ccc(CNc2nnnn2C)c(OC)c1	·	–	–	–	·	–
Cc1cc(C)c(NC(=O)/C(=C/c2ccccc2)c2ccccc2)c(C)c1	–	–	–	67	–	–
NC(CCCCCP(=O)(c1ccccc1)c1ccccc1)C(=O)O (stereo not drawn)	–	28	–	–	–	–
COc1ccc(NC(=O)C2C3C=CC4(O3)C2C(=O)N(CCCN2CCCC(C)C2)C4C(=O)NC2CCCCC2)cc1 (stereo not drawn)	·	–	–	–	·	–
CN1/C(=C\C=C2/SC(=S)NC2=O)C(C)(C)c2ccccc21	19.4	–	163.8	–	32.8	–
O=C(NNS(=O)(=O)c1ccc(F)cc1)c1cc2ccccc2cc1O	·	–	–	–	·	–
CC1=C(C(=O)OC(C)(C)C)C(c2cccc3ccccc23)NC(=O)N1 (stereo not drawn)	·	–	–	65	·	–
NC(=O)CCN1CCN(C(=O)c2ccc3nc(Cc4cccc(Cl)c4)oc3c2)CC1	·	–	–	–	·	–
COc1ccc(OC)c(Nc2c3ccccc3nc3ccccc23)c1	·	–	–	–	·	11
O=c1c2cc(Cl)ccc2nc(-c2ccc(Cl)c(Cl)c2)n1O	–	–	135	–	–	–
O=C(O)c1ccc(N/N=C/C=C/c2ccc([N+](=O)[O-])o2)cc1	·	–	–	–	·	–
Cc1ccc(Cl)cc1NC(=O)CC(O)(C(F)(F)F)C(F)(F)F	13	–	–	–	20	–
CCCCn1c2ccc(F)cc2c2nnc(SCCN3CCOCC3)nc21	·	–	–	–	·	–
CSc1nc(-c2ccc(Cl)cc2)c(C#N)c(=O)n1C	–	–	–	–	–	–
Sc1nnc(-c2ccc(Cl)cc2)n1Cc1ccccc1	·	·	–	–	·	·
SMILES	TRPML3 agonist	IMP-1 inhibitor	CRFBP-R2 agonist	CRFBP-R2 block	zfTRPN1 agonist	VIM-2 inhibitor
O=C1c2ccccc2-c2cccc(NS(=O)(=O)c3ccc(C(F)(F)F)cc3)c21	–	–	96.8	–	–	–
Cc1ccc(N2C(=O)c3cccc4c(N)ccc(c34)C2=O)c2cccnc12	28	5.7	201	–	182	–
Cc1ccc(N=Nc2ccc(O)c(P(=O)(c3ccccc3)c3ccccc3)c2)cc1	–	–	–	108	–	–
Cc1ccc2nc(C)cc(C(=O)Nc3nccs3)c2c1	–	–	–	–	–	–
O=C(Nc1ccccc1)c1ccccc1NS(=O)(=O)c1ccc(Cl)s1	16	–	–	68	29	–
CCOC(=O)c1cnc2c(ccc3ccccc32)c1NCCN(C)C	·	–	–	–	·	12
O=C1c2cccc3c(O)ccc(c23)C(=O)N1Cc1ccccc1	120	–	–	–	146	11
CCOc1cccc(CN2CCN(CCCc3ccccc3)C(CCO)C2)c1O (stereo not drawn)	·	–	–	–	·	–
CCc1ccc([C@@H]2CC=C(C(=O)O)[C@H](c3ccc(C(C)(C)C)cc3)N2S(=O)(=O)c2ccc(C)cc2)cc1	·	·	–	50	·	·
NC(=O)CSc1nc2sc3c(c2c2ncnn12)CCCC3	–	–	–	–	–	9.8
Cn1c(=O)[nH]c(=O)c2c1nc(N1CCNCC1)n2Cc1ccccc1	·	–	–	–	·	–
COc1ccc(Nc2nc(Cl)nc(NCc3ccco3)n2)c(OC)c1	–	–	–	56	–	–
Clc1ccc(CSCCc2ccncc2)cc1	–	–	–	–	–	–
O=C(CN1C(=O)S/C(=C\C=C\c2ccccc2)C1=O)Nc1ccccc1C(=O)O	–	–	–	–	–	–
Cc1c(NC(=O)c2ccc(S(=O)(=O)N3CCOCC3)cc2)c(=O)n(-c2ccccc2)n1C	–	–	–	–	–	–
CN(C)c1ccc(-c2ccc3c(=O)c4ccccc4n(C)c3c2)cn1	·	–	–	–	·	12
NC(=O)c1ccccc1N/C=C/C(=O)c1ccc(F)cc1	–	–	–	–	–	–
Cc1cccc(OCC(=O)Nc2cc(S(=O)(=O)N3CCOCC3)ccc2N2CCCC2)c1C	·	·	–	–	·	·
CCOc1cc(/C=N\NC(=O)C2C(=O)NCC2c2ccccc2)ccc1OC (stereo not drawn)	–	–	56	–	–	–
O=C(Nc1ccc(O)cc1)c1ccccc1OCc1ccccc1	·	–	–	–	·	–
Nc1sc2c(c1C(=O)NC1CC1)CCCC2	·	·	–	–	·	·
CC1(C)CC(=O)C2=C(C1)Nc1ccccc1NC2	–	–	55	–	–	–
CCCc1nnc2c(N(C)S(=O)(=O)c3ccc(C)cc3)nc3ccccc3n12	–	–	–	–	–	–
CC(=O)C1=C(O)C(=O)N(c2nccs2)C1c1ccccc1 (stereo not drawn)	–	–	–	94	–	–
CCCCCn1cnnc1SCC(=O)c1c(N)n(C2CC2)c(=O)[nH]c1=O	·	·	–	–	·	·
SMILES	TRPML3 agonist	IMP-1 inhibitor	CRFBP-R2 agonist	CRFBP-R2 block	zfTRPN1 agonist	VIM-2 inhibitor
COc1cc(/C=C/C(O)=C/C(=O)/C=C/c2ccc(O)cc2)ccc1O	·	·	112.5	–	·	·
Cc1c(C(=O)OCC(=O)NC2CC2)oc2ccc(Br)cc12	·	·	–	–	·	·
O=C(CSc1nnc(Cn2nnc(-c3ccccc3)n2)n1-c1ccccc1)Nc1ccccc1	–	4.7	–	–	–	–
CSC1=NSC2=NC(=O)/C(=C\c3ccc(OC(=O)c4ccco4)cc3)C(=N)N12	·	–	–	–	·	–
CSCCC(NC(=O)C1CCC(C)CC1)C(=O)NCCN1CCC(C)CC1 (stereo not drawn)	–	–	–	–	–	–
COc1ccc(NC(=S)N2CCc3ccccc32)cc1OC	·	–	–	–	·	–

Screening results: PubChem, several laboratories
